# Only some compounds are listed: those with a hit (about 3.2% of all), similar ones and a draw of the others.
# PfHsp90 yeast 2 = growth inhibition of PfHsp90-expressing yeast, primary screen, antimalarial PfHsp90 inhibitor project, S. cerevisiae, BacTiter-Glo luminescence, single point, set 2. BacTiter-Glo ATP, 48 h; yeast lacking PDR1 and PDR3 efflux regulators. inhibition, % at 9.4 µM. 310,000 compounds, 0.32% hits. AID 504621, 2011;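 active means every replicate shows inhibition above about 80%, whatever the replicate mean, limit read from the data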;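 further: 0% = DMSO neutral controls and 100% = 20 µM radicicol positive controls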
# rRNA inh HTS = reduced GFP signal of wild-type E. coli, primary screen, bacterial rRNA inhibitor project, GFP/RFP fluorescence, OD600, single point; AID 720706, 2013; 350,000 compounds, 1.6% hits; GFP signal change (wild-type ribosome), % (test concentration not listed); E. coli WT GFP vs humanized-ribosome RFP mutants, 24 h; stronger effect = lower value; DMSO median 0, no signal -100;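 active means significant combined selectivity score with lowered wild-type GFP, culture density cut under 30%, mutant RFP and density less affected; inactive means any of these conditions unmet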
# MLL AF4-AF9 inh = inhibitors of AF4 peptide binding to AF9, primary screen, biochemical, AlphaScreen, biotin-AF4 peptide, FLAG-AF9, single point; Protein AF-9 (Homo sapiens), P42568; inhibition, % at 10 µM; 350,000 compounds, 0.47% hits; AID 651704, 2012;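 active means every replicate reaching a set inhibition limit, whatever the replicate mean, cut at about 25% in these data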;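 further: 0% = plate neutral control median and 100% = total signal loss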
# Target sequence (P42568 whole entry, looked up): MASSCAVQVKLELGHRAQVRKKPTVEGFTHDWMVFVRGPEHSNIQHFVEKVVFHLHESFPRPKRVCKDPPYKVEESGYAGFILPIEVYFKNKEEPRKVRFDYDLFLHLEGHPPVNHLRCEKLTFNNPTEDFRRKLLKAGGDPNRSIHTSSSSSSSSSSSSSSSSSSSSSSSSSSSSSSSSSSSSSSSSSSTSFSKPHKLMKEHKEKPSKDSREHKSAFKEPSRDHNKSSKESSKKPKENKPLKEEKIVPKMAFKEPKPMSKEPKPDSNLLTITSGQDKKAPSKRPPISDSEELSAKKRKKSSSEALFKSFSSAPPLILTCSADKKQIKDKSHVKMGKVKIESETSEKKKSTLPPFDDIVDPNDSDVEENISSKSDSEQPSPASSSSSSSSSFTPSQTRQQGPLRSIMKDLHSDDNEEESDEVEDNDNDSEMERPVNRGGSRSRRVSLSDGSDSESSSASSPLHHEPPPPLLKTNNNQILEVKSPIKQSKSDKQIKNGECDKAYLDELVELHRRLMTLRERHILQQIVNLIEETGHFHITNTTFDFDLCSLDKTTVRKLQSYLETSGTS
# S100A4 MyoIIA = inhibitors of S100A4-myosin IIA peptide binding, primary screen, biochemical, fluorescence polarization, TAMRA-MyoIIA peptide. Protein S100-A4 (Homo sapiens), P26447. inhibition, % at 10.7 µM. 360,000 compounds, 0.14% hits. AID 652163, 2013;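 active means mean inhibition of at least 70% across replicates, with every replicate also reaching that level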
#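 Material: human S100A4 monomer with TAMRA-labelled myosin IIA peptide; buffer or medium: HEPES pH 7.2 with CaCl2, KCl, NaCl, DTT, Triton; compound dosing: one concentration per compound; schedule: 5 min incubation before reading; benchmarks: neutral control DMSO, positive control TFP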
# Cneo AK release = Cryptococcus neoformans cell lysis inducers, primary screen, AK release luminescence, single concentration; C. neoformans lysis, adenylate kinase release luminescence, 4 h; normalised: neutral wells 0, clomiphene wells 100; lysis activity, % at 15 µM; 360,000 compounds, 0.2% hits;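 active means mean lysis activity across replicates of at least 80%, whatever share of replicates individually reach that level; inactive means mean lysis activity below 80%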
#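 Assay system: C. neoformans cells. Amount: yeast cell density of 5 × 10^6 cells/mL. Technique: AK luminescence. Buffer or medium: YPD. Times: static 4 h at 37 °C with compound, 1 h detection. Dosing: single-point compound dose. Read-out: lysis from increased AK signal.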
# DENV2 CPE rescue = inhibitors of DENV2 cytopathic effect, primary screen, cell-based, plate reader, single concentration; DENV2-infected cells, cytopathic effect rescue; CPE inhibition, % at 9.99 µM; 350,000 compounds, 1.7% hits; AID 651640, 2012; in the data active means CPE inhibition above about 20%, passing the limit was not always enough; tested in BHK-21 cells;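 further: 0% = median of neutral control wells and 100% = median of positive control wells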
# The depositor's hits bear a star; u = inconclusive; x = no result given.
SMILES,PfHsp90 yeast 2,rRNA inh HTS,MLL AF4-AF9 inh,S100A4 MyoIIA,Cneo AK release,DENV2 CPE rescue
Cc1ccc(-c2nc(C#N)c(NCC3CCCO3)o2)cc1 (configuration not stated),x,-23.8*,2.2,4.8,x,2.7
Cc1[nH]c2ccccc2c1/C=N/NC(=O)Nc1ccccc1,-8.0,-20.1*,0.1,7.0,x,-1.0
Cc1cccc(OCCn2c(=O)n(C)c3ccccc32)c1,15.9,-37.2,-3.6,0.0,-2.4,68.9*
Cc1sc2ncnc(N3CCCCC3)c2c1C,-12.9,-48.6,1.6,-4.0,-2.9,-17.0
C[C@@H](NC(=O)C[C@H]1CC[C@@H]2[C@H](COC[C@@H](O)CN2C(=O)Nc2cccc(F)c2)O1)c1ccccc1,x,-7.4,-0.7,7.6,-8.8,13.2
Fc1ccc(C2CCNCC2COc2ccc3c(c2)OCO3)cc1 (configuration not stated),0.0,3.2,32.0*,2.0,11.6,1.7
COc1ccc(Nc2ccc(Cl)nn2)cc1,15.3,6.0,43.1*,-2.1,-2.7,8.4
Cc1ccc(-n2sc3ccccc3c2=O)cc1S(=O)(=O)N1CCCCC1,106.4*,-1.0,-22.5,-0.3,-1.1,12.9
C[C@H](CO)N1C[C@H](C)[C@@H](CN(C)Cc2ccc(-c3ccccc3)cc2)Oc2ncc(C#CCN(C)C)cc2C1=O,x,1.0,18.7,-10.2,-1.9,u
COc1ccccc1CNC(=O)C[C@@H]1CC[C@@H]2[C@H](COc3ccc(NS(=O)(=O)c4ccc(C)cc4)cc3C(=O)N2C)O1,x,-2.1,-12.4,2.6,-3.7,-8.2
O=C(O)c1ccc(S(=O)(=O)Nc2ccc(O)c(Sc3nc4ccccc4s3)c2)cc1,-25.6,-23.4*,-2.5,0.4,3.3,12.3
Cc1ccc(Cc2c(-c3ccccc3)nc3c4ccccc4ccn23)cc1,x,x,-0.8,-1.5,x,-2.7
COc1ccc(NC(=O)N[C@@H]2CC[C@@H](CC(=O)NC3CCC3)O[C@H]2CO)cc1,x,1.3,-5.4,2.9,-2.5,9.0
COc1ccc(-c2ccc(C(=O)NCc3ccc(N4CCN(C)CC4)cc3)c3occc23)c(C)c1,x,x,36.9*,-0.2,11.4,-2.1
COc1cc(NC(=O)C2CCCN(c3ncnc4c3nc3n4CCCCC3)C2)cc(OC)c1OC (configuration not stated),-17.1,-26.4,2.1,11.9,-10.3,0.3
C[C@H]1CN([C@@H](C)CO)C(=O)c2cc(-c3ccccc3)cnc2O[C@@H]1CN(C)C(=O)Nc1ccc2c(c1)OCO2,x,-0.2,2.2,11.4,1.4,-8.5
CC(C)NC(=O)Nc1ccc2c(c1)C(=O)N([C@@H](C)CO)C[C@H](C)[C@@H](CN(C)S(=O)(=O)c1cccs1)OCCCC[C@H](C)O2,x,-3.1,-1.2,0.4,87.0*,-7.9
C[C@@H]1CN([C@@H](C)CO)C(=O)c2cc(-c3cncnc3)cnc2O[C@H]1CN(C)C(=O)Nc1ccc2c(c1)OCO2,x,4.8,-0.4,-7.0,0.4,47.0*
COc1ccc2c3c([nH]c2c1)[C@H](CO)N(CC1CC1)CC31CN(C(=O)c2ccccc2F)C1,x,-5.5,2.9,x,x,-20.2
Cc1ccc(S(=O)(=O)N[C@H]2C=C[C@H](CC(=O)O)O[C@@H]2CO)cc1,x,0.2,0.1,121.6*,-2.9,-5.0
Cc1ccc(NC(=O)CN(C)CC(=O)Nc2ccc(N3CCOCC3)cc2)cc1F,2.9,-21.4*,6.8,7.6,x,x
C[C@@H](NC(=O)C[C@@H]1C=C[C@@H](NC(=O)C2CC2)[C@H](CO)O1)c1ccccc1,x,0.2,-0.9,0.0,0.6,-4.9
Cc1nc(Sc2ccc(Br)cc2)c(C#N)c(C)c1[N+](=O)[O-],-2.0,1.3,-0.4,-4.1,2.1,-9.5
CNC[C@H]1OCCCC[C@@H](C)Oc2ccc(NS(=O)(=O)c3cccs3)cc2C(=O)N([C@@H](C)CO)C[C@H]1C,x,4.6,-6.2,1.3,-6.9,-1.1

# Source: PubChem BioAssay (Broad Institute)
